Values after ≈ are worked out from the molar mass of the structure shown.
Tested on: not listed separately
Assay: Selectivity index, ratio of IC50 for african green monkey Vero cells to MIC for multidrug-resistant Mycobacterium tuberculosis
Assay type: functional

For `CCc1ccc(C(=O)NCC2=C[C@@H]3Oc4ccccc4C(=O)C3=CN2c2ncccc2C)cc1`, the “Selectivity Index” value was 1977.

Tested on: Mycobacterium tuberculosis
Assay: Antimycobacterial activity against multidrug-resistant Mycobacterium tuberculosis by agar dilution method
Assay type: functional
Method in brief: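 Agar dilution MIC on Middlebrook 7H11 agar supplemented with OADC, following NCCLS-like procedure; determined in duplicate.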

In order of rising MIC:
1. CCc1ccc(C(=O)NCC2=C[C@@H]3Oc4ccccc4C(=O)C3=CN2c2ncccc2C)cc1  0.07 µM (≈ 0.0316 µg/mL)
2. Cc1ccc2ccc(C(=O)NCC3=C[C@@H]4Oc5ccccc5C(=O)C4=CN3c3ncccc3C)cc2c1  0.13 µM (≈ 0.0634 µg/mL)
3. Cc1cccnc1N1C=C2C(=O)c3ccccc3O[C@H]2C=C1CNC(=O)c1ccc2ccccc2c1  0.42 µM (≈ 0.199 µg/mL)
4. Cc1ccc2ccc(C(=O)NCC3=C[C@@H]4Oc5ccccc5C(=O)C4=CN3c3ncc(Br)cc3Br)cc2c1  0.61 µM (≈ 0.385 µg/mL)
5. CCc1ccc(C(=O)NCC2=C[C@@H]3Oc4ccccc4C(=O)C3=CN2c2ncc(Br)cc2Br)cc1  1.3 µM (≈ 0.774 µg/mL)
6. Cc1cccnc1N1C=C2C(=O)c3ccccc3O[C@H]2C=C1CNC(=O)c1cccc(Cl)c1  1.7 µM (≈ 0.778 µg/mL)
7. Cc1ccc(C(=O)NCC2=C[C@@H]3Oc4ccccc4C(=O)C3=CN2c2ncccc2C)cc1  1.78 µM (≈ 0.779 µg/mL)
8. O=C(NCC1=C[C@@H]2Oc3ccccc3C(=O)C2=CN1c1ncc(Br)cc1Br)c1cccc(Cl)c1  2.6 µM (≈ 1.56 µg/mL)
9. O=C(NCC1=C[C@@H]2Oc3ccccc3C(=O)C2=CN1c1ncc(Br)cc1Br)c1ccc(Cl)cc1  2.95 µM (≈ 1.77 µg/mL)
10. Cc1cccnc1N1C=C2C(=O)c3ccccc3O[C@H]2C=C1CNC(=O)c1ccc(Cl)cc1  3.4 µM (≈ 1.56 µg/mL)
11. COc1ccc(C(=O)NCC2=C[C@@H]3Oc4ccccc4C(=O)C3=CN2c2ncccc2C)cc1  3.44 µM (≈ 1.56 µg/mL)
12. Cc1cccnc1N1C=C2C(=O)c3ccccc3O[C@H]2C=C1CNC(=O)c1ccccc1  3.68 µM (≈ 1.56 µg/mL)
13. CO[C@H]1/C=C/O[C@@]2(C)Oc3c(C)c(O)c4c(O)c(c(/C=N/N5CCN(C)CC5)c(O)c4c3C2=O)NC(=O)/C(C)=C\C=C\[C@H](C)[C@H](O)[C@@H](C)[C@@H](O)[C@@H](C)[C@H](OC(C)=O)[C@@H]1C [RIFAMPIN]  3.79 µM (≈ 3.12 µg/mL)
14. O=C(NCC1=C[C@@H]2Oc3ccccc3C(=O)C2=CN1c1ncc(Br)cc1Br)c1ccc(Cl)c(Cl)c1  4.91 µM (≈ 3.12 µg/mL)
15. O=C(NCC1=C[C@@H]2Oc3ccccc3C(=O)C2=CN1c1ncc(Br)cc1Br)c1ccc2ccccc2c1  5.04 µM (≈ 3.11 µg/mL)
16. Cc1cccnc1N1C=C2C(=O)c3ccccc3O[C@H]2C=C1CNC(=O)c1ccc(F)cc1  7.09 µM (≈ 3.13 µg/mL)
17. NNC(=O)c1ccncc1 [ISONIAZID]  45.6 µM (≈ 6.25 µg/mL)
18. CC[C@@H](CO)NCCN[C@@H](CC)CO [ETHAMBUTOL]  122 µM (≈ 25 µg/mL)
